How the values were obtained:
[1] = Selectivity index, IC50 for african green monkey Vero cells to IC50 for Plasmodium falciparum D6; assay type: functional
Outline: (§1)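 Selectivity index is the cytotoxicity IC50 in Vero cells divided by the antimalarial IC50 against the stated P. falciparum clone (D6 or W2).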

Plasmodium falciparum [2] = experiment: Antimalarial activity against Plasmodium falciparum D6 assessed as plasmodial LDH activity after 72 hrs; assay type: functional, organism-based; settings: Plasmodium falciparum, D6, 72 h; read-out: IC50
Outline: (§2)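 P. falciparum D6 (chloroquine-sensitive) and W2 (chloroquine-resistant) clones screened in vitro alongside Vero cytotoxicity, up to a highest concentration of 12.5; IC50 determined.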

Plasmodium falciparum [3] = experiment: Antimalarial activity against Plasmodium falciparum W2 assessed as plasmodial LDH activity after 72 hrs; assay type: functional, organism-based; settings: Plasmodium falciparum, W2, 72 h; read-out: IC50; outline: as §2
[4] = Selectivity index, IC50 for african green monkey Vero cells to IC50 for Plasmodium falciparum W2; assay type: functional; outline: as §1
Vero = experiment: Cytotoxicity against african green monkey Vero cells at 12.5 uM; assay type: cell-based; settings: chlorocebus sabaeus
Outline: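 Mammalian kidney Vero cells screened in vitro for cytotoxicity, in parallel with the antimalarial screen, up to a highest concentration of 12.5.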

SMILES	Ratio IC50 [1]	IC50 (Plasmodium falciparum [2]) [µM]	IC50 (Plasmodium falciparum [3]) [µM]	Ratio IC50 [4]	Activity (Vero)
Cc1ccc(C2OOC(c3ccc(CO)cc3)OO2)cc1 (stereo not given)	>9	1.83	2.42	>6.8	Non-toxic
Cc1ccc(C2OOC(c3ccc(CNc4ccccc4S)cc3)OO2)cc1 (stereo not given)	>5.5	2.19	1.59	>7.6	Non-toxic
O=Cc1ccc(C2OOC(c3ccccc3)OO2)cc1 (stereo not given)	>1.3	13.2	> 17.5	>1	Non-toxic
Cc1ccc(C2OOC(c3ccc(CNc4cccc(O)c4)cc3)OO2)cc1 (stereo not given)	>3.7	3.42	3.95	>3.2	Non-toxic
Cc1ccc(C2OOC(c3ccc(C(=O)N4CCN(c5ccccc5)CC4)cc3)OO2)cc1 (stereo not given)	>2.6	4.03	7.16	>1.5	Non-toxic
Cc1ccc(C2OOC(c3ccc(CNc4c(C)cccc4C)cc3)OO2)cc1 (stereo not given)	>8.2	1.48	1.45	>8.4	Non-toxic
CCc1ccc(C2OOC(c3ccc(C(=O)NCCCO)cc3)OO2)cc1 (stereo not given)	>2.6	4.82	4.82	>2.6	Non-toxic
Cc1ccc(C2OOC(c3ccc(CNc4ccccc4F)cc3)OO2)cc1 (stereo not given)	>6.6	1.88	1.83	>6.8	Non-toxic
COc1cc(NCc2ccc(C3OOC(c4ccc(C)cc4)OO3)cc2)cc(OC)c1 (stereo not given)	>1.8	6.37	9.2	>1.2	Non-toxic
Cc1ccc(C2OOC(c3ccc(CNc4ccccc4)cc3)OO2)cc1 (stereo not given)	>7.1	1.84	1.59	>8.2	Non-toxic
Cc1ccc(C2OOC(c3ccc(C(=O)NCCCCCCCN)cc3)OO2)cc1 (stereo not given)	>2.2	5.13	4.66	>2.4	Non-toxic
Cc1ccc(C2OOC(c3ccc(/C=N\c4ccc(Br)cc4)cc3)OO2)cc1 (stereo not given)	>1.4	7.95	4.09	>2.6	Non-toxic
OCc1ccc(C2OOC(c3ccccc3)OO2)cc1 (stereo not given)	>5.6	3.09	1.82	>9.5	Non-toxic
CCc1ccc(C2OOC(c3ccc(C(=O)NCCCNc4ccnc5cc(Cl)ccc45)cc3)OO2)cc1 (stereo not given)	>8.2	1.08	2.43	>3.7	Non-toxic
Cc1ccc(C2OOC(c3ccc(CNc4ccc(F)cc4)cc3)OO2)cc1 (stereo not given)	>6	2.09	2.35	>5.3	Non-toxic
CCc1ccc(NCc2ccc(C3OOC(c4ccc(C)cc4)OO3)cc2)cc1 (stereo not given)	>3.7	3.32	2.35	>5.2	Non-toxic
Cc1ccc(C2OOC(c3ccc(CN(C)c4ccccc4)cc3)OO2)cc1 (stereo not given)	>8.4	1.51	2.11	>6	Non-toxic
Cc1cccc(C2OOC(c3ccc(CO)cc3)OO2)c1 (stereo not given)	>12.9	1.28	1.38	>11.9	Non-toxic

SMILES	Ratio IC50 [1]	IC50 (Plasmodium falciparum [2]) [µM]	IC50 (Plasmodium falciparum [3]) [µM]	Ratio IC50 [4]	Activity (Vero)
Cc1ccc(C2OOC(c3ccc(CNc4ccc(N)cc4)cc3)OO2)cc1 (stereo not given)	>2.4	5.28	7.39	>1.7	Non-toxic
Cc1ccc(C2OOC(c3ccc(CNc4ccc(Cl)cc4)cc3)OO2)cc1 (stereo not given)	>6.8	1.79	1.7	>7	Non-toxic
COc1ccc(NCc2ccc(C3OOC(c4ccc(C)cc4)OO3)cc2)cc1 (stereo not given)	>1.5	8.13	10.2	>1.2	Non-toxic
Cc1ccc(C2OOC(c3ccc(CNc4cccc(F)c4)cc3)OO2)cc1 (stereo not given)	>5.1	2.46	1.83	>6.8	Non-toxic
Cc1ccc(C2OOC(c3ccc(/C=N\c4ccccc4)cc3)OO2)cc1 (stereo not given)	>1.7	7.74	5.53	>2.4	Non-toxic
CC(C)c1ccc(C2OOC(c3ccc(C=O)cc3)OO2)cc1 (stereo not given)	>2.2	6.99	3.11	>4.9	Non-toxic
CCc1ccc(C2OOC(c3ccc(COS(C)(=O)=O)cc3)OO2)cc1 (stereo not given)	>2.5	4.99	3.94	>3.2	Non-toxic
Cc1ccc(C2OOC(c3ccc(CNCc4ccccc4)cc3)OO2)cc1 (stereo not given)	>3.7	3.44	3.44	>3.7	Non-toxic
Cc1ccc(C2OOC(c3ccc(COS(C)(=O)=O)cc3)OO2)cc1 (stereo not given)	>1.7	7.64	8.18	>1.6	Non-toxic
Cc1ccc(C2OOC(c3ccc(CNCCc4ccccc4)cc3)OO2)cc1 (stereo not given)	>1.6	7.67	6.39	>1.9	Non-toxic
CCc1ccc(C2OOC(c3ccc(C=O)cc3)OO2)cc1 (stereo not given)	>1.4	10.9	5.99	>2.6	Non-toxic
CCc1ccc(C2OOC(c3ccc(C(=O)NCCCCCCO)cc3)OO2)cc1 (stereo not given)	>3.4	3.36	4.81	>2.4	Non-toxic
Cc1ccc(C2OOC(c3ccc(/C=N\N)cc3)OO2)cc1 (stereo not given)	>9	2.59	1.26	>9	Non-toxic
CCc1ccc(C2OOC(c3ccc(C(=O)NCCO)cc3)OO2)cc1 (stereo not given)	>2	6.67	7.51	>1.8	Non-toxic
Cc1ccc(C2OOC(c3ccc(C(=O)NC4CCCCC4)cc3)OO2)cc1 (stereo not given)	>2.8	4.43	2.86	>4.3	Non-toxic
Cc1ccc(C2OOC(c3ccc(/C=N\CCO)cc3)OO2)cc1 (stereo not given)	>5.1	2.82	2.37	>6.1	Non-toxic
CCc1ccc(C2OOC(c3ccc(CO)cc3)OO2)cc1 (stereo not given)	9.9	1.58	1.09	14.4	Non-toxic

— ChEMBL document CHEMBL1795212, “Synthesis and in vitro antimalarial activity of tetraoxane-amine/amide conjugates” (Eur J Med Chem, 2011)
